{"source": "ChEMBL document CHEMBL5653606", "about": "(J Pharmacol Exp Ther, 2011)", "key": {"Rattus norvegicus [1]": {"system": "Rattus norvegicus", "assay": "Antihyperalgesic activity in CFA induced Sprague-Dawley rat assessed as partial reduction of mechanical allodynia at 3 mg/kg, po in presence of CB1 antagonist SR141716 by von frey test", "format": "functional, organism-based", "how_it_was_run": "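Male Sprague-Dawley rats (200–250 g) given 150 μl CFA (1 mg/ml in mineral oil) intraplantar in the hind paw. Mechanical paw withdrawal thresholds read with Von Frey hairs on day 5 postinjection. Dosed orally as nanocrystalline suspension in 2% polyvinylpyrrolidone/0.15% SDS in water, 10 ml/kg. PWTs taken 4 h postdose for dose-response, or at 1, 2, 4, 8, 24 h for time course.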"}, "[2]": {"target": "T1, Fatty-acid amide hydrolase 1 (Mus musculus) (UniProt O08914)", "T1 sequence (whole entry)": "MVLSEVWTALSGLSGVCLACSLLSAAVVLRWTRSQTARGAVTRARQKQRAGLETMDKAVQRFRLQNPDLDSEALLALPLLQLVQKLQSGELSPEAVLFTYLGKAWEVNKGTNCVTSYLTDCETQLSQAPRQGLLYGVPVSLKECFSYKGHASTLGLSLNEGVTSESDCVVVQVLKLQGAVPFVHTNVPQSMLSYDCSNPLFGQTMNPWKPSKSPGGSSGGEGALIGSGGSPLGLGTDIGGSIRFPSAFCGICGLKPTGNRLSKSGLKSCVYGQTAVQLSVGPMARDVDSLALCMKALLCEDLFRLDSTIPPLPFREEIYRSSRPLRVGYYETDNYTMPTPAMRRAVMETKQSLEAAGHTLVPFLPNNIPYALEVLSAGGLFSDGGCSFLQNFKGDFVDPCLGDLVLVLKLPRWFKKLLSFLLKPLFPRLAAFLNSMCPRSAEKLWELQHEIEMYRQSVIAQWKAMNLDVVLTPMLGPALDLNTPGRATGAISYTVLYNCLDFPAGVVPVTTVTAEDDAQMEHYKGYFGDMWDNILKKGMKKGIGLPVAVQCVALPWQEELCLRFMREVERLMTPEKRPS", "assay": "Inhibition of FAAH in mouse brain at 100 uM in presence of FP-rhodamine by competitive activity-based protein profiling method", "format": "tissue-based", "how_it_was_run": "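Competitive ABPP on human and mouse brain, liver and heart proteomes (membrane and soluble fractions), exposed to compound at 10 or 100 μM or to DMSO. Serine hydrolases were then labeled with FP-rhodamine. Gels were read by fluorescence scanning, and loss of band labeling (FAAH or other hydrolases by kDa) was judged.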"}, "[3]": {"assay": "Tmax in rat at 5 mg/kg, po measured upto 24 hrs by LC/MS analysis", "format": "ADME, organism-based", "conditions": "in vivo"}, "Rattus norvegicus [4]": {"system": "Rattus norvegicus", "assay": "Antihyperalgesic activity in MIA induced Sprague-Dawley rat assessed as increased joint compression thresholds at 3 mg/kg, po administered once daily for 3 consecutive days and measured after 2 to 4 hrs", "format": "functional, organism-based", "conditions": "time 3.0 day", "how_it_was_run": "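Male Sprague-Dawley rats (220–270 g), isoflurane-anesthetized, given 2 mg MIA in 0.9% saline (50 μl) intra-articular into the knee. From day 14, oral dosing at 10 ml/kg once daily for 3 days in 4% 2-hydroxypropyl-β-cyclodextrin/1% ethanol in 0.01 M HCl. Celecoxib 30 mg/kg in 0.5% methylcellulose twice daily. Joint compression threshold by digital Randall-Selitto at 2 and 4 h postdose on days 1 and 3; n = 10/group.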"}, "Mus musculus": {"system": "Mus musculus", "assay": "Antinociceptive activity in C57BL6/J mouse assessed as effect in body temperature at 1 to 10 mg/kg, po administered for 4 hrs", "format": "functional, organism-based", "conditions": "dose 1-10 mg/kg", "how_it_was_run": "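Male C57BL/6J mice, 7 weeks old, n = 8/group, dosed orally at 1 or 10 mg/kg in PEG 300 (4 ml/kg). Tetrad tested 4 h postdose: locomotor activity, tail-immersion thermal nociception, catalepsy (assessed 60 s), body temperature. Means ± S.E.M. versus vehicle.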"}, "[5]": {"target": "T2, Fatty-acid amide hydrolase 1 (Homo sapiens, UniProt O00519)", "T2 sequence (O00519 whole entry)": "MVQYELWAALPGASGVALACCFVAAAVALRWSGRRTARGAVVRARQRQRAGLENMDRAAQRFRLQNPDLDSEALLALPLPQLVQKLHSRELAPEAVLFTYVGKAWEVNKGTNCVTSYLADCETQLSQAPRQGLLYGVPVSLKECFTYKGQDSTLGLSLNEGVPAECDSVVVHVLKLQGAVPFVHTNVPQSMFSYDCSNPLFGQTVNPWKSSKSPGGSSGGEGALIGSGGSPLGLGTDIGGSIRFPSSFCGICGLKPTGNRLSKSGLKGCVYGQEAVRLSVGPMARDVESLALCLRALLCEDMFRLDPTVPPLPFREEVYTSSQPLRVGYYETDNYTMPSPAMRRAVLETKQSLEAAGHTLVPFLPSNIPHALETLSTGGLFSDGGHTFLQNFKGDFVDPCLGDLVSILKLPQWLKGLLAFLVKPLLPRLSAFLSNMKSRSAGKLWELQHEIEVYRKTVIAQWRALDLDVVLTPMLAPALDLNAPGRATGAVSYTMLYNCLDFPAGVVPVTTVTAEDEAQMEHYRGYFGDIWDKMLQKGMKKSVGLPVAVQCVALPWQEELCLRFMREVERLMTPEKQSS", "assay": "Inhibition of human FAAH assessed as kinact/Ki ratio incubated for 1 min in presence of glutamate dehydrogenase by 384-well format microplate reader assay"}}, "note": "Active and inactive are the calls of the source."}
{"smiles": "O=C(Nc1cccnn1)N1CCC(=Cc2cccc(Oc3ccc(C(F)(F)F)cn3)c2)CC1", "values": [{"measurement": "Activity", "setting": "Rattus norvegicus [1]", "value": "Active"}, {"measurement": "inhibition", "setting": "[2]", "value": "Active"}, {"measurement": "Tmax", "setting": "[3]", "value": 2, "unit": "h"}, {"measurement": "Activity", "setting": "Rattus norvegicus [4]", "value": "Active"}, {"measurement": "Activity", "setting": "Mus musculus", "value": "Non-Toxic"}, {"measurement": "IC50", "setting": "[5]", "value": 50.4, "unit": "nM"}]}
